Experimental data taken from ChEMBL document CHEMBL3525976, “An unusual metabolic pathway of sipoglitazar, a novel antidiabetic agent: cytochrome P450-catalyzed oxidation of sipoglitazar acyl glucuronide” (Drug Metab Dispos, 2012).

Key:
[1] = Chemical stability of the compound in potassium phosphate buffer at pH 7.4 assessed as formation of sipoglitazar at 10 uM up to 4 hrs; type: physicochemical; details: pH 7.4, 4 h
How it was run: (§1)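 [14C]glucuronide isomer (G1 or G2) at 10 μmol/L final, incubated at 37°C in 50 mmol/L potassium phosphate buffer (pH 7.4), acetate buffer (pH 4.4), rat bile or human plasma. Samples taken at 0, 5, 30 min and 1, 2, 4 h (G1) or 0, 1, 2, 4 h (G2). Reaction stopped with equal-volume acetonitrile and centrifuged. Supernatant analysed by radio-HPLC. Each species reported as % of total radioactivity.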

[2] = Stability of the compound in rat bile assessed as formation of sipoglitazar at 10 uM up to 4 hrs; type: ADME, tissue-based; how it was run: as §1
[3] = Drug level in human hepatic microsomes treated with 100 uM of [14C]Sipoglitazar after 4 hrs by HPLC analysis in presence of UDPGA; type: ADME, Liver
How it was run: (§2)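 Preparative glucuronidation: [14C]sipoglitazar 100 μmol/L with human liver microsomes (2 mg protein/mL) and UDPGA 5 mmol/L, 37°C, 4 h. Supernatant concentrated under nitrogen, then separated by radio-HPLC on ODS columns at 40°C or 4°C with acetonitrile/water/TFA gradient to resolve the glucuronide isomers.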

Plasma [4] = test: Stability of the compound in human plasma assessed as formation of sipoglitazar at 10 uM up to 4 hrs; type: ADME, cell-free; how it was run: as §1
[5] = Chemical stability of the compound in acetate buffer at pH 4.4 at 10 uM up to 4 hrs; type: physicochemical; details: pH 4.4, 4 h; how it was run: as §1
[6] = Drug metabolism in human hepatic microsomes assessed as formation of sipoglitazar at 10 uM after 10 mins by HPLC analysis in presence of NADPH; type: ADME, Liver, Microsome
How it was run: (§3)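 Human liver microsomes (1 mg protein/mL), 10 μmol/L [14C]glucuronide isomer, 5 mmol/L MgCl2, with or without NADPH-generating system (5 mmol/L G6P, 0.5 mmol/L β-NADP+, 1.5 U/mL G6PDH) in 50 mmol/L KPB. Incubated 37°C, 10 min. Acetonitrile quench, then radio-HPLC.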

Hepatocyte = test: Drug level in cryopreserved primary human hepatocytes treated with 10 uM of [14C]Sipoglitazar after 6 hrs by LC-MS and LC-MS/MS analysis; type: ADME, cell-based
How it was run: (§4)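 Cryopreserved human hepatocytes suspended in DMEM at 3 x 10⁵ viable cells/well with 10 μmol/L [14C]sipoglitazar, 37°C, 6 h. Stopped with acetonitrile and centrifuged; supernatant run on radio-HPLC (ODS column, acetonitrile/water/TFA gradient). Metabolites expressed as % of total radioactivity. Means of duplicates.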

[7] = Drug level in human hepatic microsomes treated with 10 uM of [14C]Sipoglitazar after 6 hrs by LC-MS and LC-MS/MS analysis in presence of NADPH and UDPGA; type: ADME, Liver
[8] = Drug level in human hepatic microsomes treated with 10 uM of [14C]Sipoglitazar after 6 hrs by LC-MS and LC-MS/MS analysis in presence of UDPGA; type: ADME, Liver
[9] = Drug level in human hepatic microsomes treated with 10 uM of [14C]Sipoglitazar after 6 hrs by LC-MS and LC-MS/MS analysis in presence of NADPH; type: ADME, Liver
Cytochrome P450 2C8 = biological target: T1, Cytochrome P450 2C8 (Homo sapiens, UniProt P10632); test: Drug metabolism in […] assessed as CYP2C8-mediated formation of 3-(3-hydroxy-1-{4-[(2-phenyl-1,3-thiazol-4-yl)methoxy]benzyl}-1H-pyrazol-4-yl)propanoic acid at 10 uM after 15 mins by HPLC analysis in presence of NADPH; details: 0.25 h
T1 sequence (P10632 whole entry): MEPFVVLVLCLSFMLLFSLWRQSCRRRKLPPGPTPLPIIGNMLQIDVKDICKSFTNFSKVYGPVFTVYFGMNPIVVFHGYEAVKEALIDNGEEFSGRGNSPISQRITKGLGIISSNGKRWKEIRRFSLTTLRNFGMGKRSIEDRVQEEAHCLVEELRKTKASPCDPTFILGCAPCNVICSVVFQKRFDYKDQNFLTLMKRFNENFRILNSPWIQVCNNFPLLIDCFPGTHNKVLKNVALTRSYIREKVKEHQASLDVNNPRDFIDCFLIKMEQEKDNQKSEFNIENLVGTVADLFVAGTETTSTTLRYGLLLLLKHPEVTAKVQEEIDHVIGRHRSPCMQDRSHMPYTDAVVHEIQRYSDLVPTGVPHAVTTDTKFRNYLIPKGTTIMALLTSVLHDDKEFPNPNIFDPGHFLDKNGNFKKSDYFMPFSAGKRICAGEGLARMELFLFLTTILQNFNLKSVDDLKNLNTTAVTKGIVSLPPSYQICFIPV
How it was run: (§5)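 Recombinant CYP-expressing microsomes (80 pmol P450/mL) with 10 μmol/L [14C]glucuronide substrate, 5 mmol/L MgCl2 and NADPH-generating system (5 mmol/L glucose-6-phosphate, 0.5 mmol/L β-NADP+, 1.5 U/mL G6PDH) in 50 mmol/L KPB or Tris-HCl pH 7.4. Incubated 37°C, 15 min. Deethylated product quantified by radio-HPLC. Means of duplicates.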

[10] = Drug metabolism in human hepatic microsomes assessed as formation of 3-(3-hydroxy-1-{4-[(2-phenyl-1,3-thiazol-4-yl)methoxy]benzyl}-1H-pyrazol-4-yl)propanoic acid at 10 uM after 10 mins by HPLC analysis in presence of NADPH; type: ADME, Liver, Microsome; how it was run: as §3
Cytochrome P450 2E1 = Cytochrome P450 2E1 (Homo sapiens, UniProt P05181); test: Drug metabolism in […] assessed as CYP2E1-mediated formation of 3-(3-hydroxy-1-{4-[(2-phenyl-1,3-thiazol-4-yl)methoxy]benzyl}-1H-pyrazol-4-yl)propanoic acid at 10 uM after 15 mins by HPLC analysis in presence of NADPH; details: 0.25 h; how it was run: as §5
Chain of Cytochrome P450 2E1 (P05181 whole entry): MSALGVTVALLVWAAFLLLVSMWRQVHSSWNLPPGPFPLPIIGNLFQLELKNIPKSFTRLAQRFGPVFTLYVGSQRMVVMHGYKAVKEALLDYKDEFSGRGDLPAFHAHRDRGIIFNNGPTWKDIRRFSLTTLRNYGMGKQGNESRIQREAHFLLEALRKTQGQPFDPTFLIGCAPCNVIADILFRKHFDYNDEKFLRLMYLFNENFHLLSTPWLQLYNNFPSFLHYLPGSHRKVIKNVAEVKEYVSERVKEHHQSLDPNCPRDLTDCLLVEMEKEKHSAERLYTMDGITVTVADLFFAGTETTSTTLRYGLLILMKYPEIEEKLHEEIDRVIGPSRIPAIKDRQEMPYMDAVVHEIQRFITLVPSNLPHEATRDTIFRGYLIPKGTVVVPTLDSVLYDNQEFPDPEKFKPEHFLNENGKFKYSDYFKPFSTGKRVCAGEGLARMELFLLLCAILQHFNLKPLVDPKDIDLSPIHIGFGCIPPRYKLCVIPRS

Plasma [11] = test: Stability of the compound in human plasma assessed as formation of alpha-2-O-acyl glucuronide conjugate of sipoglitazar at 10 uM up to 4 hrs; type: ADME, cell-free; how it was run: as §1
[12] = Chemical stability of the compound in potassium phosphate buffer at pH 7.4 assessed as formation of alpha-2-O-acyl glucuronide conjugate of sipoglitazar at 10 uM up to 4 hrs; type: physicochemical; details: pH 7.4, 4 h; how it was run: as §1
[13] = Stability of the compound in rat bile assessed as formation of alpha-2-O-acyl glucuronide conjugate of sipoglitazar at 10 uM up to 4 hrs; type: ADME, tissue-based; how it was run: as §1
Cytochrome P450 2B6 = biological target: T2, Cytochrome P450 2B6 (Homo sapiens, UniProt P20813); test: Drug metabolism in […] assessed as CYP2B6-mediated formation of 3-(3-hydroxy-1-{4-[(2-phenyl-1,3-thiazol-4-yl)methoxy]benzyl}-1H-pyrazol-4-yl)propanoic acid at 10 uM after 15 mins by HPLC analysis in presence of NADPH; details: 0.25 h; how it was run: as §5
T2 sequence (P20813 whole entry): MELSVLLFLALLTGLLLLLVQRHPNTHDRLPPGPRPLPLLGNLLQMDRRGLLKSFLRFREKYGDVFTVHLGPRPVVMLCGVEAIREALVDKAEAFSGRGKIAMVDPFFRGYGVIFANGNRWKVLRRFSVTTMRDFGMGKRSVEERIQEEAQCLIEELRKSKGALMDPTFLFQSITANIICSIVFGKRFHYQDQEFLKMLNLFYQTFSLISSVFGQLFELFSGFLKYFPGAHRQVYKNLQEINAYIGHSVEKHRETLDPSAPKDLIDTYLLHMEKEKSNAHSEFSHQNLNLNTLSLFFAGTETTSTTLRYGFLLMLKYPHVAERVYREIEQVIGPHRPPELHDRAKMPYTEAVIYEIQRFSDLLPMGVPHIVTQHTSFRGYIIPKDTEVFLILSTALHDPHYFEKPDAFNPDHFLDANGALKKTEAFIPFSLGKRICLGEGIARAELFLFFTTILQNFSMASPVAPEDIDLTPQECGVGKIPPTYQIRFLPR

[14] = Drug metabolism in human hepatic microsomes assessed as formation of 3-[3-ethoxy-1-(4-hydroxybenzyl)-1H-pyrazol-4-yl]propanoic acid] at 10 uM after 30 mins by LC-MS and LC-MS/MS analysis in presence of gemfibrozil, NADPH and UDPGA; type: ADME, Liver, Microsome; details: 0.5 h
How it was run: (§6)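 Human liver microsomes (0.5 mg protein/mL), 10 μmol/L [14C]sipoglitazar, 5 mmol/L MgCl2, alamethicin 50 μg/mL and UDPGA 5 mmol/L, with or without NADPH-generating system. Gemfibrozil added at 0, 10, 30, 100 or 300 μmol/L final, in 50 mmol/L KPB pH 7.4. Incubated 37°C, 30 min. Acetonitrile quench, then radio-HPLC.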

[15] = Drug metabolism in human hepatic microsomes assessed as elimination of compound at 10 uM after 30 mins by LC-MS and LC-MS/MS analysis in presence of gemfibrozil, NADPH and UDPGA; type: ADME, Liver, Microsome; details: 0.5 h; how it was run: as §6
[16] = Drug metabolism in human hepatic microsomes assessed as formation of beta-1-O-acyl glucuronide conjugate of sipoglitazar at 100 uM after 4 hrs by HPLC analysis in presence of UDPGA; type: ADME, Liver, Microsome; how it was run: as §2
[17] = Drug metabolism in cryopreserved primary human hepatocytes assessed as formation of 3-[3-ethoxy-1-(4-hydroxybenzyl)-1H-pyrazol-4-yl]propanoic acid] at 10 uM after 6 hrs by LC-MS and LC-MS/MS analysis; type: ADME, cell-based, Hepatocyte; how it was run: as §4
[18] = Drug metabolism in human hepatic microsomes assessed as elimination of compound at 10 uM after 30 mins by LC-MS and LC-MS/MS analysis in presence of gemfibrozil and UDPGA; type: ADME, Liver, Microsome; details: 0.5 h; how it was run: as §6
[19] = Drug metabolism in human hepatic microsomes assessed as beta-1-O-acyl glucuronide conjugate of sipoglitazar formation at 10 uM after 30 mins by LC-MS and LC-MS/MS analysis in presence of gemfibrozil and UDPGA; type: ADME, Liver, Microsome; details: 0.5 h; how it was run: as §6
[20] = Drug metabolism in human hepatic microsomes assessed as formation of 3-[3-ethoxy-1-(4-hydroxybenzyl)-1H-pyrazol-4-yl]propanoic acid] at 10 uM after 6 hrs by LC-MS and LC-MS/MS analysis in presence of NADPH and UDPGA; type: ADME, Liver, Microsome
[21] = Drug metabolism in human hepatic microsomes assessed as formation of 3-[3-ethoxy-1-(4-hydroxybenzyl)-1H-pyrazol-4-yl]propanoic acid] at 10 uM after 1 hr by LC-MS and LC-MS/MS analysis in presence of NADPH
[22] = Drug metabolism in human hepatic microsomes assessed as formation of 3-(3-hydroxy-1-{4-[(2-phenyl-1,3-thiazol-4-yl)methoxy]benzyl}-1H-pyrazol-4-yl)propanoic acid at 10 uM after 6 hrs by LC-MS and LC-MS/MS analysis in presence of NADPH and UDPGA; type: ADME, Liver, Microsome
[23] = Drug metabolism in human hepatic microsomes assessed as formation of 3-(3-hydroxy-1-{4-[(2-phenyl-1,3-thiazol-4-yl)methoxy]benzyl}-1H-pyrazol-4-yl)propanoic acid at 10 uM after 1 hr by LC-MS and LC-MS/MS analysis in presence of NADPH
[24] = Drug metabolism in human hepatic microsomes assessed as formation of alpha-2-O-acyl glucuronide conjugate of sipoglitazar at 100 uM after 4 hrs by HPLC analysis in presence of UDPGA; type: ADME, Liver, Microsome; how it was run: as §2
[25] = Drug metabolism in cryopreserved primary human hepatocytes assessed as formation of 3-(3-hydroxy-1-{4-[(2-phenyl-1,3-thiazol-4-yl)methoxy]benzyl}-1H-pyrazol-4-yl)propanoic acid at 10 uM after 6 hrs by LC-MS and LC-MS/MS analysis; type: ADME, cell-based, Hepatocyte; how it was run: as §4
[26] = Drug metabolism in human hepatic microsomes assessed as formation of 3-(3-hydroxy-1-{4-[(2-phenyl-1,3-thiazol-4-yl)methoxy]benzyl}-1H-pyrazol-4-yl)propanoic acid at 10 uM after 30 mins by LC-MS and LC-MS/MS analysis in presence of gemfibrozil, NADPH and UDPGA; type: ADME, Liver, Microsome; details: 0.5 h; how it was run: as §6

SMILES | Stability [1] | Stability [2] | Drug metabolism [3] | Stability (Plasma [4]) | Stability [5] | Drug metabolism [6] | Drug metabolism (Hepatocyte) | Drug metabolism [7] | Drug metabolism [8] | Drug metabolism [9] | further results
CCOc1nn(Cc2ccc(OCc3csc(-c4ccccc4)n3)cc2)cc1CCC(=O)O[C@@H]1[C@@H](O)[C@H](O)[C@@H](C(=O)O)O[C@@H]1O | Unstable | Unstable | metabolite_detected | Unstable | Stable | metabolite_detected |  |  |  |  | 
CCOc1nn(Cc2ccc(O)cc2)cc1CCC(=O)O |  |  |  |  |  |  | metabolite_detected | metabolite_detected | metabolite_detected | metabolite_detected | 
CCOc1nn(Cc2ccc(OCc3csc(-c4ccccc4)n3)cc2)cc1CCC(=O)O[C@@H]1O[C@H](C(=O)O)[C@@H](O)[C@H](O)[C@H]1O | Unstable | Unstable | metabolite_detected | Unstable | Stable | metabolite_detected |  |  |  |  | Drug metabolism (Cytochrome P450 2C8): metabolite_detected; Drug metabolism [10]: metabolite_detected; Drug metabolism (Cytochrome P450 2E1): metabolite_not_detected; Stability (Plasma [11]): Unstable; Stability [12]: Unstable; Stability [13]: Unstable; Drug metabolism (Cytochrome P450 2B6): metabolite_not_detected
CCOc1nn(Cc2ccc(OCc3csc(-c4ccccc4)n3)cc2)cc1CCC(=O)O [SIPOGLITAZAR] |  |  |  |  |  |  |  |  |  |  | Drug metabolism [14]: metabolite_not_detected; Drug metabolism [15]: metabolite_not_detected; Drug metabolism [16]: metabolite_detected; Drug metabolism [17]: metabolite_detected; Drug metabolism [18]: metabolite_not_detected; Drug metabolism [19]: metabolite_not_detected; Drug metabolism [20]: metabolite_detected; Drug metabolism [21]: metabolite_detected; Drug metabolism [22]: metabolite_detected; Drug metabolism [23]: metabolite_detected; Drug metabolism [24]: metabolite_detected; Drug metabolism [25]: metabolite_detected; Drug metabolism [26]: metabolite_not_detected
O=C(O)CCc1cn(Cc2ccc(OCc3csc(-c4ccccc4)n3)cc2)nc1O |  |  |  |  |  |  | metabolite_detected | metabolite_detected | metabolite_detected | metabolite_detected | 
